Where a chain is given by its changes, count along the chain named.
Experiments:
Settings in all cases: stereoisomer not certain
OR52I1 (Homo sapiens) = target: T1, OR52I1 (Homo sapiens) (UniProt Q8NGK6)
T1 sequence (whole entry): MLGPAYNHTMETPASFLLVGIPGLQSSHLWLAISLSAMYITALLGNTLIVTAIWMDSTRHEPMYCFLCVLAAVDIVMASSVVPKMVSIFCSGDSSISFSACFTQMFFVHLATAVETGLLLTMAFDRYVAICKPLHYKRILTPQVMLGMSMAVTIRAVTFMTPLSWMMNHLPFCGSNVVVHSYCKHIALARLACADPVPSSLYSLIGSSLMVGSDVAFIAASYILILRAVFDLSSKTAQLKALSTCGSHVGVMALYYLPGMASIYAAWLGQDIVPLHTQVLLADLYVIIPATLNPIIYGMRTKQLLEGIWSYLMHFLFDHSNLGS
Outline: (§1)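 Transient luciferase assays in mammalian cell lines were common, though methods varied by source. The values come from published papers and their supplementary material, with extra details from the original authors when needed. Responsive refers to a measured signal the original authors judged statistically different from baseline, and non-responsive (inactive) to the remainder.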

OR52I2 (Homo sapiens) = target: T2, OR52I2 (Homo sapiens) (UniProt Q8NH67)
T2 sequence (whole entry): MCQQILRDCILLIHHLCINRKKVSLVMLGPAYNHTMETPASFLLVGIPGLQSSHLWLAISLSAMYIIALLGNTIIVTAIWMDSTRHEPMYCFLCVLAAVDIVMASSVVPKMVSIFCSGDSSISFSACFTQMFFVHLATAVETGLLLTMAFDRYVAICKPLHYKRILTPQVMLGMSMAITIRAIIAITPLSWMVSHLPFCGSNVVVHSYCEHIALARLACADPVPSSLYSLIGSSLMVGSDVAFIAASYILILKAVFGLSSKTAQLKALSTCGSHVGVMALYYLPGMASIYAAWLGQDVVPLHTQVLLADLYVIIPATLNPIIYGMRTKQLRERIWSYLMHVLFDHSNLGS
Outline: as §1

OR52J3 (Homo sapiens) = OR52J3 (Homo sapiens) (UniProt Q8NH60)
Outline: as §1

OR52K1 (Homo sapiens) = target: T3, OR52K1 (Homo sapiens) (UniProt Q8NGK4)
T3 sequence (whole entry): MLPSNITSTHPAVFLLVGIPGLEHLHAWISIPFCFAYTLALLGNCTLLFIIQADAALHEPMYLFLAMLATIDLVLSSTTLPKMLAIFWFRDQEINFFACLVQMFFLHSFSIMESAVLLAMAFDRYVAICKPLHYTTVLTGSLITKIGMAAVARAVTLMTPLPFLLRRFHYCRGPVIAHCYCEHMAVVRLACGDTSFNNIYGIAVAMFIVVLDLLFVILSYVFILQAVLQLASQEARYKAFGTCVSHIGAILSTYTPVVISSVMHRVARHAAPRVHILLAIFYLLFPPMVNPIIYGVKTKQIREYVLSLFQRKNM
Outline: as §1

OR52K2 (Homo sapiens) = target: T4, OR52K2 (Homo sapiens) (UniProt Q8NGK3)
T4 sequence (whole entry): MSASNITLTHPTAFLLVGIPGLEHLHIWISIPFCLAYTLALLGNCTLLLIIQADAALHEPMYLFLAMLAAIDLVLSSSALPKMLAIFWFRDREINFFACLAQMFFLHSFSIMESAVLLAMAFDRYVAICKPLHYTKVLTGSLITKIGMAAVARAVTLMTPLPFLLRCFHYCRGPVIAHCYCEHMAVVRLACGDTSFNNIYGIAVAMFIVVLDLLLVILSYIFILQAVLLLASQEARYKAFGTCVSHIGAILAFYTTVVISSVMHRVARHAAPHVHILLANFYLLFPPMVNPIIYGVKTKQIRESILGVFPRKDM
Outline: as §1

OR52L1 (Homo sapiens) [1] = target: T5, OR52L1 (Homo sapiens) (UniProt Q8NGH7)
T5 sequence (whole entry): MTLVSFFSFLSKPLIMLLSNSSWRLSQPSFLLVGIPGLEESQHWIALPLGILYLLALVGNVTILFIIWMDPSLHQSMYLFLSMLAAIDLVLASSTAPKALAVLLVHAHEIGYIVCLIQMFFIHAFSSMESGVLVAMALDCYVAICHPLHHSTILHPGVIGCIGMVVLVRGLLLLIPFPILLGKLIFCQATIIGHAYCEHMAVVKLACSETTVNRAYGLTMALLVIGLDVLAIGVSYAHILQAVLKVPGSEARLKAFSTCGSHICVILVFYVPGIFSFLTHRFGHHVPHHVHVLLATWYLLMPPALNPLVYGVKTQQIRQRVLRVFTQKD
Outline: as §1

OR52M1 (Homo sapiens) = target: T6, OR52M1 (Homo sapiens) (UniProt Q8NGK5)
T6 sequence (whole entry): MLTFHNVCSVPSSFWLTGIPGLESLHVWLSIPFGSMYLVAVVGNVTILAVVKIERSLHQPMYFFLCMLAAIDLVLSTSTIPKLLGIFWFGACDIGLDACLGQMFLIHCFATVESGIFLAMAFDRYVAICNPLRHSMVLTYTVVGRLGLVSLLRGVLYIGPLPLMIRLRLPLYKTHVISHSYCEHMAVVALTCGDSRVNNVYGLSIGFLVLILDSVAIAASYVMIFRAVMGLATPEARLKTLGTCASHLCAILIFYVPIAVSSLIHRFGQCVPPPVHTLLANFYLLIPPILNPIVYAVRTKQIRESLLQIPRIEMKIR
Outline: as §1

OR52N1 (Homo sapiens) = target: T7, OR52N1 (Homo sapiens) (UniProt Q8NH53)
T7 sequence (whole entry): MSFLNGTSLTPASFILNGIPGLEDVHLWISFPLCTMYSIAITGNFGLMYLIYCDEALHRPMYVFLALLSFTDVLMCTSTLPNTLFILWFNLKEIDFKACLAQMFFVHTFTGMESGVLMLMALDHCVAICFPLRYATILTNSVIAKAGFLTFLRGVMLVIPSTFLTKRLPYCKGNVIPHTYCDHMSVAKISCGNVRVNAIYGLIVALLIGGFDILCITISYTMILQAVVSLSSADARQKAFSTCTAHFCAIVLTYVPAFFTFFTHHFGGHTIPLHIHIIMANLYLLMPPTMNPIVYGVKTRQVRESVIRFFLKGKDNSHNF
Outline: as §1

OR52N2 (Homo sapiens) = target: T8, OR52N2 (Homo sapiens) (UniProt Q8NGI0)
T8 sequence (whole entry): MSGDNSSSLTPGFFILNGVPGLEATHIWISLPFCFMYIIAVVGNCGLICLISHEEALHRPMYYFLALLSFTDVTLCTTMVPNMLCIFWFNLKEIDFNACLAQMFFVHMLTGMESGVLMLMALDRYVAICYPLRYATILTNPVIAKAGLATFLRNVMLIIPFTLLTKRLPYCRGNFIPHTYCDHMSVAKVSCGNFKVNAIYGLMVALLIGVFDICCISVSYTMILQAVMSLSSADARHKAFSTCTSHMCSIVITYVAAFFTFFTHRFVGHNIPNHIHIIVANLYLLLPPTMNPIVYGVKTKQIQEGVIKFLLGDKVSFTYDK
Outline: as §1

OR52N4 (Homo sapiens) = target: T9, OR52N4 (Homo sapiens) (UniProt Q8NGI2)
T9 sequence (whole entry): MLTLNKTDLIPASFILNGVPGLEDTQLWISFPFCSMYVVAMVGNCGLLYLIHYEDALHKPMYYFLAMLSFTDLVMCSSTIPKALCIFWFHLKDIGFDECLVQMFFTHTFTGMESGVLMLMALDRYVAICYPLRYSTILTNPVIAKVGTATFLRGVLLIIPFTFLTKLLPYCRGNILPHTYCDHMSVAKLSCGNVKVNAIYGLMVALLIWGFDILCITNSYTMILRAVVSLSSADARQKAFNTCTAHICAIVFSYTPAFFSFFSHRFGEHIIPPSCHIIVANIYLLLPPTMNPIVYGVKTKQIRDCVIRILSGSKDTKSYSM
Outline: as §1

OR52N5 (Homo sapiens) = target: T10, OR52N5 (Homo sapiens) (UniProt Q8NH56)
T10 sequence (whole entry): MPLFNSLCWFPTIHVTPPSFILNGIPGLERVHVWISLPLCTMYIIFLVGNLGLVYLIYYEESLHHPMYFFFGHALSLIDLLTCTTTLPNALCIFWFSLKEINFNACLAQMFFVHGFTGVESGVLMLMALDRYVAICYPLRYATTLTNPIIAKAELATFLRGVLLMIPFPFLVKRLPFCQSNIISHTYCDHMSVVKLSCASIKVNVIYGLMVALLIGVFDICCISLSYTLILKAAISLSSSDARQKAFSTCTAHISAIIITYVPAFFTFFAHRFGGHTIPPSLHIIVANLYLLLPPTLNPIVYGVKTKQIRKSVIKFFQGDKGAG
Outline: as §1

OR52R1 (Homo sapiens) = target: T11, OR52R1 (Homo sapiens) (UniProt Q8NGF1)
T11 sequence (whole entry): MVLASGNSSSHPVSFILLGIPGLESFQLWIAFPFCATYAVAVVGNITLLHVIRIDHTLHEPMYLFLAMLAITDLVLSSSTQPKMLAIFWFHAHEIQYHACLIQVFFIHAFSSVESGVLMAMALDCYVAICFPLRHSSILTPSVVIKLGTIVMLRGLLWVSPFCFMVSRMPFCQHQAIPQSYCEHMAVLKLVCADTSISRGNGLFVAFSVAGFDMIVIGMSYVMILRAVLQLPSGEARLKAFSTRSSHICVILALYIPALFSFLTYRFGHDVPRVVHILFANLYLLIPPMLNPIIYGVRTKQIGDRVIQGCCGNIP
Outline: as §1

OR52W1 (Homo sapiens) = target: T12, OR52W1 (Homo sapiens) (UniProt Q6IF63)
T12 sequence (whole entry): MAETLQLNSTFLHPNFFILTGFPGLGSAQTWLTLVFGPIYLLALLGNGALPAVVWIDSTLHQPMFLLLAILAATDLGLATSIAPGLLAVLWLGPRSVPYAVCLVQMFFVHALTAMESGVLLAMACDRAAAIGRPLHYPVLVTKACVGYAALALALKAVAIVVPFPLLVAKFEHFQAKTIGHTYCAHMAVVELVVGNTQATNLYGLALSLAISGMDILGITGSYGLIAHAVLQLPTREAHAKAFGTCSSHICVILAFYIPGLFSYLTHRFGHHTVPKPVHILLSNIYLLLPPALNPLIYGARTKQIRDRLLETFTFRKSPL
Outline: as §1

OR56A1 (Homo sapiens) = target: T13, OR56A1 (Homo sapiens) (UniProt Q8NGH5)
T13 sequence (whole entry): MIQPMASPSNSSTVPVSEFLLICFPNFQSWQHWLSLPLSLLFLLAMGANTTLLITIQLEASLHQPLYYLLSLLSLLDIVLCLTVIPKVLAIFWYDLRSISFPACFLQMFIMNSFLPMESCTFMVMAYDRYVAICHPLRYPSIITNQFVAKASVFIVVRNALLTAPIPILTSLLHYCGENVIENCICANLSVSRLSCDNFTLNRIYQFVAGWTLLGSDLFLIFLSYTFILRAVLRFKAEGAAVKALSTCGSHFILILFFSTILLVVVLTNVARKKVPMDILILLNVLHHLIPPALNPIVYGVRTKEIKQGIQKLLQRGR
Outline: as §1

OR56A3 (Homo sapiens) = target: T14, OR56A3 (Homo sapiens) (UniProt Q8NH54)
T14 sequence (whole entry): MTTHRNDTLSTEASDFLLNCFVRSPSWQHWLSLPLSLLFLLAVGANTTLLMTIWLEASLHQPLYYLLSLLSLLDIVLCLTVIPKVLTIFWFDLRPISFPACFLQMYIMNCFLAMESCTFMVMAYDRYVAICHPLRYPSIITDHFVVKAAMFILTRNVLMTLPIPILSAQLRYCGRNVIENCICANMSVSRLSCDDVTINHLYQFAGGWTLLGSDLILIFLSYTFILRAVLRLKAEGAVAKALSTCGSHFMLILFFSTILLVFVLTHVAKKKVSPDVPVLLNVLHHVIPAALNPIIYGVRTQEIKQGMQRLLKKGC
Outline: as §1

OR56A4 (Homo sapiens) = target: T15, OR56A4 (Homo sapiens) (UniProt Q8NGH8)
T15 sequence (whole entry): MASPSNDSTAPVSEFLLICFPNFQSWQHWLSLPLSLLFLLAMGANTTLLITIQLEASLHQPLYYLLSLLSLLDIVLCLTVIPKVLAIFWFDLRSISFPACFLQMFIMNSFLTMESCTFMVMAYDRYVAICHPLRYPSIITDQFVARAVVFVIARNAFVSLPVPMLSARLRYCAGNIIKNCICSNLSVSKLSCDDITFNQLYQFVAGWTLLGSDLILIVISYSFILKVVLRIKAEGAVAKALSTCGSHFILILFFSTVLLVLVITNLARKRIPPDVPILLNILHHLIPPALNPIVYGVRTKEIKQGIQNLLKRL
Outline: as §1

OR56A5 (Homo sapiens) = target: T16, OR56A5 (Homo sapiens) (UniProt P0C7T3)
T16 sequence (whole entry): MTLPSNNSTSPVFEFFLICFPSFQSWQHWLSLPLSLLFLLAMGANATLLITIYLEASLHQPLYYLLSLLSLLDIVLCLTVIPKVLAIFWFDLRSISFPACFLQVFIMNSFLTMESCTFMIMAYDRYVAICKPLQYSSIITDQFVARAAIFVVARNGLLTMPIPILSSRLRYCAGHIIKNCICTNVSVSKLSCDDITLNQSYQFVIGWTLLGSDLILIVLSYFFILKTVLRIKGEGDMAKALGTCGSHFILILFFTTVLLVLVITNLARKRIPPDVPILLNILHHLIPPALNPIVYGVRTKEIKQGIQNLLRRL
Outline: as §1

OR56B1 (Homo sapiens) = target: T17, OR56B1 (Homo sapiens) (UniProt Q8NGI3)
T17 sequence (whole entry): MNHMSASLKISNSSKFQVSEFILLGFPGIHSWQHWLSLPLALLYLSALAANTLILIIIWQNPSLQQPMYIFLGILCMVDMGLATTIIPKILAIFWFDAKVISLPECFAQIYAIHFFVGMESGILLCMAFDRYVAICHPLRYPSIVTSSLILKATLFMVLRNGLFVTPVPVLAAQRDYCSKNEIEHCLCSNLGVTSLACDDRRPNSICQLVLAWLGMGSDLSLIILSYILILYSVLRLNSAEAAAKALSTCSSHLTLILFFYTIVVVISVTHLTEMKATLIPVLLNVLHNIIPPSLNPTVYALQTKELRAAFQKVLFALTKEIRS
Outline: as §1

OR52L1 (Homo sapiens) [2] = target: T18, OR52L1 (Homo sapiens) (UniProt Q8NGH7); remark: listed apart in the source
T18 sequence (whole entry): T5 sequence (whole entry) with C140R, C161R, K183T, W297R
Outline: as §1

Measured: odorant receptor agonist call

Chain of OR52J3 (Homo sapiens) (Q8NH60 whole entry): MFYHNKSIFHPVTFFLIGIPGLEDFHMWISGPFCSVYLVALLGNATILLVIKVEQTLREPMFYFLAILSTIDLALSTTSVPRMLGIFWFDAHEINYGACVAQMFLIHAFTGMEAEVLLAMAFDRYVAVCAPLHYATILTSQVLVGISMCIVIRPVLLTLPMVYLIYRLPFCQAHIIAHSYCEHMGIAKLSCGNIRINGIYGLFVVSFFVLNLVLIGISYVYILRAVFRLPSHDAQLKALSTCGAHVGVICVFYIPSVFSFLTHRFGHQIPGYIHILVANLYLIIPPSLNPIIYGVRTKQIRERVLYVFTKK

CCCCC(S)C(C)CO (stereo not given)
active: OR52L1 (Homo sapiens) [1] | OR52N5 (Homo sapiens)
not listed: OR52L1 (Homo sapiens) [2]
inactive: all other assays above

CCC1OC(C)=C(O)C1=O (stereo not given)
not listed: OR52L1 (Homo sapiens) [1] | OR56A4 (Homo sapiens)
inactive: all other assays above
